Hits are enriched below; roughly 4.6% of the tested compounds scored in any of these assays.
p97 inhibitor: human p97 ATPase inhibition. P55072. recombinant p97 ATPase, Kinase-Glo ATP luminescence, 3 h. inhibition, % at 8 µM. 0.42% of 220,000 active. AID 1481; in the data active = inhibition above about 15%;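 also: 0% = DMSO vehicle and 100% = wells lacking enzyme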
NF-kB expr up: NF-kB expression increase, human neuronal cells; NF-kB reporter expression; hits give high values; fold change at 12.5 µM; 1.6% of 190,000 active; in the data active = fold change above about 3.3
APP 5'UTR act: APP 5'UTR luciferase reporter activation; SH-SY5Y APP 5'UTR luciferase reporter, luminescence; zero percent = DMSO vehicle wells; activation, % at 2 µM; 1% of 190,000 active;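 active = activation above a set limit, based on mean plus 3 SD of controls, cut at about 140% in these data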
Wee1 degr inh: inhibitors of human Wee1 degradation. P30291. HeLa Luc-Wee1K328M stability, luciferase luminescence; 100% = proteasome inhibitor MG132 effect. reporter increase, % at 5 µM. 1.2% of 220,000 active. AID 1321;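 active = activation above the mean of all tested compounds plus 3 SD, set per screening run, cut at about 8.8% in these data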;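 also: cells exposed to compound for 20 h before luminescence read; 0% = DMSO alone and 100% = MG132 at 30 µM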
Target sequence (P30291 whole entry K328M): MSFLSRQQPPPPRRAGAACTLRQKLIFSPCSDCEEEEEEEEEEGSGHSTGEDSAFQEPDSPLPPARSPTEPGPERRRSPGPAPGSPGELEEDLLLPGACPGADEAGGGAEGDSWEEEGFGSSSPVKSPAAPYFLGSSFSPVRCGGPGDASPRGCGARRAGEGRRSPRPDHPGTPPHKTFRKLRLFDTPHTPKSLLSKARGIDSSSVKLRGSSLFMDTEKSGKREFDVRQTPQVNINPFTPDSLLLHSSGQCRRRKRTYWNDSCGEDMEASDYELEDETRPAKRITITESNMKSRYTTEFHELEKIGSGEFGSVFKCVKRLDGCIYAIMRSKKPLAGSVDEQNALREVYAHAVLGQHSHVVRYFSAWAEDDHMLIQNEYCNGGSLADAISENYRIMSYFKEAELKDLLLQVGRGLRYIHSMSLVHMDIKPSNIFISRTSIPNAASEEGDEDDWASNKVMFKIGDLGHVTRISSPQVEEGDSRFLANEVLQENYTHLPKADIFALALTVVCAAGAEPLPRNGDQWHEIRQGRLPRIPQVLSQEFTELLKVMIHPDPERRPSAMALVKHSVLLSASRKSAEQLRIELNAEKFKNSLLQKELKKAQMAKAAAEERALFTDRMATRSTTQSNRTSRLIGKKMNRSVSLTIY
Mdm2 ligase inh: inhibitors of human Mdm2 E3 ubiquitin ligase; Q00987; cell-based MDM2 ubiquitination luciferase reporter, 2 h; 0 = plate control, 100 = twice control, blank-subtracted; signal enhancement, % at 5 µM; 0.11% of 210,000 active; AID 1230;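 active = signal enhancement of 30% or more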;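 also: luminescence tracks abundance of the self-degrading MDM2-luciferase fusion protein; higher signal means inhibition of MDM2 E3 ligase activity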
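Timing – 2 h compound exposure at 37 °C · Assay system – mammalian cells stably expressing self-ubiquitinating, self-degrading MDM2 E3–luciferase fusion · Amount – 2000 cells seeded into each well · Measure – % luminescence enhancement versus blank-corrected plate control mean · Measured by – SteadyLite luminescence, 15 min reagent step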
STAT1 activator: increases IFN-gamma driven STAT1 reporter signal; activation (% of control), % at 5.5 µM; NIH 3T3 STAT1-luciferase reporter, luminescence; 100% = IFN-gamma alone, no compound; 2.6% of 200,000 active;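 active = activation above the screen-wide mean activation plus 3 SD, cut at about 130% in these data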;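 also: raw ratio to IFN-gamma control signal so 100% means no change and 0% no light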
The depositor's hits bear a star.

How did COc1ccc(-c2nc(-c3cccc(C)c3)no2)cc1OC do in these assays?
p97 inhibitor: -3.5; NF-kB expr up: 2.75; APP 5'UTR act: 3.2; Wee1 degr inh: 1.6; Mdm2 ligase inh: -2.1; STAT1 activator: 137.9*

Results for O=C(Nc1cnc2ccccn2c1=O)c1ccc(F)cc1 ?
p97 inhibitor: 1.9; NF-kB expr up: 2.04; APP 5'UTR act: 50.6; Wee1 degr inh: -1.6; Mdm2 ligase inh: -4.5; STAT1 activator: 124.6

What do the screens show for `COc1cccc(Nc2nc(-c3ccc(O)cc3)cs2)c1`?
p97 inhibitor: 3.2; NF-kB expr up: 3.85*; APP 5'UTR act: 33.8; Wee1 degr inh: -0.5; Mdm2 ligase inh: 2.5; STAT1 activator: 120.2

How did Cc1ccc(-n2ncc3c2ncn2c(C)nnc32)cc1C do in these assays?
p97 inhibitor: -7.2; NF-kB expr up: 3.37*; APP 5'UTR act: 24.8; Wee1 degr inh: -0.6; Mdm2 ligase inh: -4.9; STAT1 activator: 135.9*

What do the screens show for `Cc1ccc(C)c(OCC(=O)O/N=C(\N)c2cccnc2)c1`?
p97 inhibitor: 6.3; Wee1 degr inh: 0.0; Mdm2 ligase inh: 0.9

How did O=C(COc1ccccc1)NC1=NCCS1 do in these assays?
p97 inhibitor: 3.8; NF-kB expr up: 1.22; APP 5'UTR act: -6.2; Wee1 degr inh: 1.7; Mdm2 ligase inh: -6.0; STAT1 activator: 122.1

How did CN(N=Nc1ccc([N+](=O)[O-])cc1)c1ccccc1 do in these assays?
p97 inhibitor: 2.2; NF-kB expr up: 2.76; APP 5'UTR act: 52.3; Wee1 degr inh: -0.2; Mdm2 ligase inh: -9.8; STAT1 activator: 139.2*

What do the screens show for `CCn1c(SCC(=O)N(Cc2ccccc2)C2CCS(=O)(=O)C2)nc2ccccc2c1=O` (stereo not drawn)?
p97 inhibitor: -2.8; NF-kB expr up: 1; APP 5'UTR act: 3.8; Wee1 degr inh: 3.0; Mdm2 ligase inh: -6.5; STAT1 activator: 92.9

How did CC(=O)C1=C(C)OC(N)=C(C#N)C1c1cccc2ccccc12 (stereo not drawn) do in these assays?
p97 inhibitor: 14.6*; Wee1 degr inh: -1.1; Mdm2 ligase inh: -8.1

Results for CC1CCN(C(=O)/C=C/c2ccc(C(C)(C)C)cc2)CC1 ?
p97 inhibitor: -4.8; NF-kB expr up: 2; APP 5'UTR act: 27.9; Wee1 degr inh: 1.4; Mdm2 ligase inh: -7.2; STAT1 activator: 105.8

What do the screens show for `CCOc1ccc(NC(=O)CC(c2ccccc2)c2ccc(F)cc2)cc1` (stereo not drawn)?
p97 inhibitor: -5.2; NF-kB expr up: 1.34; APP 5'UTR act: 4.7; Wee1 degr inh: 0.1; Mdm2 ligase inh: -19.0; STAT1 activator: 100.9

Results for O=[N+]([O-])c1ccc(N=NNc2ccccc2)cc1 ?
p97 inhibitor: -2.2; NF-kB expr up: 3.65*; APP 5'UTR act: 58.2; Wee1 degr inh: 3.1; Mdm2 ligase inh: -10.6; STAT1 activator: 134.9*

What do the screens show for `Nc1nnc(-c2cc3ccccc3oc2=O)s1`?
p97 inhibitor: 1.6; NF-kB expr up: 1.89; APP 5'UTR act: 20.2; Wee1 degr inh: 1.4; Mdm2 ligase inh: -9.5; STAT1 activator: 131.1*

What do the screens show for `CC(Oc1ccccc1)C(=O)NC1=NCCS1` (stereo not drawn)?
p97 inhibitor: 4.1; APP 5'UTR act: 57.9; Wee1 degr inh: 0.6; STAT1 activator: 133.7*

How did CCOC(=O)c1ccc(NC(=O)c2ccc3c(c2)OCO3)cc1 do in these assays?
p97 inhibitor: -1.1; NF-kB expr up: 1.61; APP 5'UTR act: 51.5; Wee1 degr inh: -0.2; Mdm2 ligase inh: -0.7; STAT1 activator: 107.5

What do the screens show for `CN1CCN(/N=C/c2ccc(-c3ccccc3)cc2)CC1`?
p97 inhibitor: 2.7; NF-kB expr up: 3.81*; APP 5'UTR act: 74.8; Wee1 degr inh: 3.1; Mdm2 ligase inh: -21.3; STAT1 activator: 115.7

Results for C#CCSc1nnc(-c2ccc(O)cc2)o1 ?
p97 inhibitor: -6.0; NF-kB expr up: 2.51; APP 5'UTR act: 57.5; Wee1 degr inh: -0.5; Mdm2 ligase inh: -14.3; STAT1 activator: 121.7

Results for C=CCN=C1S/C(=C/c2ccc([N+](=O)[O-])cc2)C(=O)N1CC=C ?
p97 inhibitor: 0.4; Wee1 degr inh: 8.1; Mdm2 ligase inh: -6.4

What do the screens show for `O=C(NCCCc1ccccc1)c1cnc2n(c1=O)CCS2`?
p97 inhibitor: -1.0; NF-kB expr up: 1.87; APP 5'UTR act: 46.8; Wee1 degr inh: -1.8; Mdm2 ligase inh: 5.3; STAT1 activator: 138.8*

How did O=C(O)c1ccccc1NC(=O)N1CCOCC1 do in these assays?
p97 inhibitor: -0.9; NF-kB expr up: 1.42; APP 5'UTR act: 2.5; Wee1 degr inh: -0.2; Mdm2 ligase inh: -17.1; STAT1 activator: 101.0

What do the screens show for `O=C(NCc1n[nH]c(=S)n1-c1cccc(C(F)(F)F)c1)c1ccc(S(=O)(=O)N2CCCC2)cc1`?
p97 inhibitor: -5.1; NF-kB expr up: 1.17; APP 5'UTR act: 11.7; Wee1 degr inh: 1.2; Mdm2 ligase inh: -21.6; STAT1 activator: 102.5

Results for COC(=O)c1cn(C(=O)/C=C/c2ccc(OC)c(OC)c2)c2ccccc12 ?
p97 inhibitor: 5.7; NF-kB expr up: 0.95; APP 5'UTR act: -16.9; Wee1 degr inh: 0.9; Mdm2 ligase inh: -15.4; STAT1 activator: 102.5

How did O=C(Cn1c(=O)sc2ccccc21)Nc1ccccc1 do in these assays?
p97 inhibitor: -8.6; NF-kB expr up: 0.85; Wee1 degr inh: -1.5; Mdm2 ligase inh: -5.6; STAT1 activator: 95.7

What do the screens show for `O=C(CSc1nncc2ccccc12)N1CCCCC1`?
p97 inhibitor: 4.2; NF-kB expr up: 1.91; APP 5'UTR act: 22.2; Wee1 degr inh: 1.6; Mdm2 ligase inh: 0.0; STAT1 activator: 130.4*

What do the screens show for `COc1cc(OC)cc(-c2nc3cc(C)ccc3o2)c1`?
p97 inhibitor: -6.6; NF-kB expr up: 6.24*; APP 5'UTR act: 114.1; Wee1 degr inh: 7.0; Mdm2 ligase inh: -25.7; STAT1 activator: 157.7*

Results for COc1cccc(CN(CC2CCCO2)S(=O)(=O)c2ccc(S(=O)(=O)N(C)C)cc2)c1 (stereo not drawn) ?
p97 inhibitor: 14.7*; NF-kB expr up: 0.93; APP 5'UTR act: 5.2; Wee1 degr inh: 3.5; Mdm2 ligase inh: -11.4; STAT1 activator: 93.9

What do the screens show for `COc1ccc(-c2cc(-c3ccccc3O)[nH]n2)cc1OC`?
p97 inhibitor: -7.1; NF-kB expr up: 6.83*; APP 5'UTR act: 193.8*; Wee1 degr inh: -0.2; Mdm2 ligase inh: -7.3; STAT1 activator: 108.6

Results for COc1ccc(C)cc1NC(=O)C(OC(=O)CNC(=O)c1ccc(Br)cc1)c1ccccc1 (stereo not drawn) ?
p97 inhibitor: -6.9; NF-kB expr up: 0.99; APP 5'UTR act: -13.3; Wee1 degr inh: -2.2; Mdm2 ligase inh: 5.5; STAT1 activator: 88.0

What do the screens show for `CCCC(=O)Nc1ccc(C(=O)Nc2cccc(OC)c2)cc1`?
p97 inhibitor: -0.1; NF-kB expr up: 1.45; APP 5'UTR act: 35.1; Wee1 degr inh: -2.8; Mdm2 ligase inh: 6.8; STAT1 activator: 105.6

What do the screens show for `COCC(=O)Nc1nc2ccc(C)cc2s1`?
p97 inhibitor: 0.1; NF-kB expr up: 3.74*; APP 5'UTR act: 94.8; Wee1 degr inh: 4.3; Mdm2 ligase inh: -42.8; STAT1 activator: 128.0

Source: PubChem BioAssay (several laboratories)
